Assay outcomes (PubChem BioAssay)
This is a sample that favours compounds with a hit; in the whole collection about 3.7% have one here.
Granule exo inh – blocks lytic granule exocytosis; AID 651702; TALL-104 LAMP-1 surface exposure, flow cytometry; cells stimulated with thapsigargin and PMA; inhibition, % at 10 µM; 360,000 compounds, 0.66% hits;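 active means inhibition above about 55%, limit read from the data; inconclusive means no clear call, values can overlap the other calls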
MC4R antagonist – antagonists of human melanocortin 4 receptor (MC4R). P32245. MC4R-expressing cells, MTII-stimulated cAMP, LANCE TR-FRET. inhibition, % at 6.5 µM. 360,000 compounds, 0.48% hits. AID 540295;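 active means inhibition above its plate's cutoff, the mean of tested wells on that plate plus 3 SD, cut at about 29% in these data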
Target sequence (P32245 whole entry, looked up): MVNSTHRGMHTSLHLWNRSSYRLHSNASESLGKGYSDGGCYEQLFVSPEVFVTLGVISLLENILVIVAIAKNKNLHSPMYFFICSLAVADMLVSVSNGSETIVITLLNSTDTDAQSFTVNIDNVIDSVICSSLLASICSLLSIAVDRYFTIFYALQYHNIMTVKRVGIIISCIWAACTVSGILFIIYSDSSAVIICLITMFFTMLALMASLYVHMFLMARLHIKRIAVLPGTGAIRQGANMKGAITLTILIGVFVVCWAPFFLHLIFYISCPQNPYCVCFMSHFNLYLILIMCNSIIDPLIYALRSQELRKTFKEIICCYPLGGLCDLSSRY
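Material: U2OS-MC4R stable cell line | Reagent: Melanotan II challenge after compound preincubation | Doses: One concentration, 6.5 µM nominal | Incubation: 30-min compound preincubation, 1-h Melanotan II challenge, 1-h detection, room temperature | Signal: TR-FRET cAMP assay | Replicates: One well per compound, no replicates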
MC4R barr agon – activates human MC4R beta-arrestin recruitment; P32245; U2OS MC4R beta-arrestin complementation, luminescence; percent of melanotan II response, DMSO zero; activation, % at 8.9 µM; 360,000 compounds, 0.98% hits; AID 540308;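 active means activation above a per-plate cutoff, the mean activation of sample wells on that plate plus 3 SD, cut at about 8% in these data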
EBI2 block – antagonists of human EBI2 receptor | 360,000 compounds, 0.81% hits | inhibition, % at 5 µM | P32249 | AID 651636 | EBI2 beta-arrestin recruitment, luminescence, 7a,25-OHC stimulated; in the data active means inhibition above about 38%;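 further: enzyme fragment complementation signal reports receptor beta-arrestin coupling in cells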
Target sequence (P32249 whole entry, looked up, the tested form may be a part): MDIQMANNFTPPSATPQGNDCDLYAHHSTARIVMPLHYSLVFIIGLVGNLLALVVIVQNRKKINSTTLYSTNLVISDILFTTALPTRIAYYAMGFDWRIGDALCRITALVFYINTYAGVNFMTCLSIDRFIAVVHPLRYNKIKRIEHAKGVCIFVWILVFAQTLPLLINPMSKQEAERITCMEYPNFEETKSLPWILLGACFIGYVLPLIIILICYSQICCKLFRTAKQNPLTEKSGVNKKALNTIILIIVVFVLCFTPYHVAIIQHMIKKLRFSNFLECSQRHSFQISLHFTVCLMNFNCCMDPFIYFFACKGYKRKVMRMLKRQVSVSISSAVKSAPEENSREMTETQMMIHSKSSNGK
Myeloid diff 2 – myeloid differentiation induction | ER-HoxA9 myeloid progenitors, lysozyme-GFP differentiation, flow cytometry | calls only at 10 µM | 360,000 compounds, 1% hits;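 active means normalized GFP-positive differentiation at or above the plate's own cutoff, the solvent-only control mean plus 3 SD; inconclusive means no clear call, values can overlap the other calls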;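 further: cells exposed to compound for four days before flow analysis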
MC4R barr ag – human MC4R beta-arrestin agonism confirmation; shares compounds with MC4R barr agon; U2OS MC4R beta-arrestin recruitment, luminescence; scaled DMSO 0%, Melanotan II 100%; activation, % at 8.9 µM; 2,400 compounds, 31% hits;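 active means mean activation across replicates above the hit cutoff set in the earlier primary screen, cut at about 8% in these data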
MOR-DOR barr ag – counter-screen for MC4R agonists: agonists of mu-delta opioid heterodimer. shares compounds with MC4R barr agon. U2OS PathHunter beta-arrestin, beta-gal luminescence; percent of deltorphin B response, DMSO zero. activation, % at 9.2 µM. 2,400 compounds, 5.8% hits;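 active means mean activation across replicates exceeds the hit threshold derived in the earlier primary screen, cut at about 18% in these data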
Large screens that a line does not name were inactive (follow-up assays come after a bar, where shown).

S=C(Nc1ccccc1)N1CCn2c1nc1ccccc12	MC4R barr agon 24 | MC4R barr ag inactive
O=C(CSc1nc2c(sc3ccccc32)c(=O)n1Cc1ccco1)NCC1CCCO1 (centres undefined)	MC4R barr agon 22 | MC4R barr ag inactive | MOR-DOR barr ag inactive
O=C(COC(=O)c1n[nH]c2ccccc12)NC(=O)NC12CC3CC(CC(C3)C1)C2	MC4R barr agon 18 | MC4R barr ag inactive | MOR-DOR barr ag inactive
CNc1nc(NCc2ccccc2)c2ccccc2n1	none (no result: Myeloid diff 2)
COc1ccc(CNS(=O)(=O)CCNCCc2ccccc2)cc1	none
C#CCOCCOCCOCCNc1nc(N2CCN(C(=O)C([C@@H](C)CC)n3cc(C(N)CC(C)C)nn3)CC2)nc(N2CCN(C(=O)[C@H](CCC(=O)O)n3cc(C(N)Cc4ccc(O)cc4)nn3)CC2)n1 (some centres undefined)	none
CC(=O)Nc1ccccc1C(=O)C(=O)Nc1cccc(C(=O)NCC2CCCO2)c1 (centres undefined)	none
COc1ccc(CCN(Cc2cccs2)S(=O)(=O)c2ccc(S(=O)(=O)N3CCCCCC3)cc2)cc1OC	none
O=Nc1c2cc3ccccc3[nH]c-2c2ccccc12	MC4R barr agon 10 | MC4R barr ag inactive | MOR-DOR barr ag inactive
CCC(=O)Nc1ccc(-c2nnc(-c3ccccc3)o2)cc1	none
CCOc1cc(/C=C2/C(=N)N3OC(C)=CC3=NC2=O)ccc1OCCOc1ccccc1	MC4R barr agon 14 | MC4R barr ag 9.2 | MOR-DOR barr ag inactive
COc1ccccc1NC(=O)CSc1nc2[nH]ncc2c(=O)[nH]1	Myeloid diff 2 inconclusive
Cc1cc(C)nc(CCNC(=O)c2cc(COc3c(C)cccc3C)on2)n1	none
CCC(=O)N1CCCc2cc(S(=O)(=O)N3CCN(c4ncccn4)CC3)ccc21	none
N#Cc1cc(-c2ccc(Cl)cc2)cnc1Sc1ccc(F)cc1	MC4R barr agon 18 | MC4R barr ag inactive | MOR-DOR barr ag inactive
CC1(C)OC2OC(C(=O)N/N=C/c3cc(Br)ccc3O)C3OC(C)(C)OC3C2O1 (centres undefined)	none
O=C(Oc1ccc(-c2cnc3ccccc3n2)cc1)c1ccco1	MC4R barr agon 18 | MC4R barr ag inactive | MOR-DOR barr ag inactive
Cc1ccccc1N(C(=O)Cc1c[nH]c2ccccc12)C(C(=O)NC1CCCCC1)c1ccco1 (centres undefined)	MC4R barr agon 20.8 | MC4R barr ag inactive | MOR-DOR barr ag inactive
Cc1ccc(NC(=O)C2CCN(S(=O)(=O)c3ccc(Cl)c(C(F)(F)F)c3)CC2)nc1	MC4R barr agon 9.9 | MC4R barr ag inactive | MOR-DOR barr ag inactive
COc1cccc(/C=C/C(=O)N(C)CC(=O)Nc2ccc(Cl)c(C(F)(F)F)c2)c1	MC4R barr agon 12 | MC4R barr ag inactive | MOR-DOR barr ag inactive
O=C(CN1CCOCC1)Nc1nc(-c2ccc(Cl)cc2)cs1	none
CN(C(=O)COC(=O)C1CCN(S(=O)(=O)c2ccc3c(c2)OCCO3)CC1)C1CCCCC1	none
CCSc1nnc(NC(=O)c2cccc3ccccc23)s1	MC4R barr agon 14 | MC4R barr ag inactive | MOR-DOR barr ag inactive
Cc1ccc(C2=N/C(=C\c3ccc(F)cc3)C(=O)N2)cc1	MC4R barr agon 22 | MC4R barr ag inactive | MOR-DOR barr ag inactive
COc1ccc(OC)c(C2=C/C(=C/c3ccccn3)C(=O)O2)c1	none
CCOC(=O)N1CCN(C(=O)c2cccc(F)c2)CC1	none
CC(C)COc1ccc(S(=O)(=O)NNC(=O)c2cc3ccccc3o2)cc1	MC4R barr agon 11 | MC4R barr ag 12 | MOR-DOR barr ag inactive
C=CCOc1cccc(/C=C/c2nc3ccccc3c(=O)[nH]2)c1	MC4R barr agon 24 | MC4R barr ag inactive | MOR-DOR barr ag inactive
O=C(CCN1C(=O)/C(=C/c2ccccc2)SC1=S)N[C@@H](CO)Cc1ccccc1	MC4R barr agon 18.6 | MC4R barr ag inactive | MOR-DOR barr ag inactive
COCCCNC(=O)c1c(NC(=O)C2COc3ccccc3O2)sc2c1CCCC2 (centres undefined)	MC4R barr agon 11.3 | MC4R barr ag inactive | MOR-DOR barr ag inactive
CC(C)C(=O)N1CCC2(CC1)Oc1ccc(F)cc1C(=O)C21CC(c2ccc(Cl)cc2)=NO1 (centres undefined)	none
O=C(NCc1ccccc1)c1cc(C2COCCN2C(=O)OCCF)on1 (centres undefined)	none
COc1ccc(-c2ccc(C#N)c(SCC(=O)NCc3ccco3)n2)cc1OC	MC4R barr agon 16 | MC4R barr ag inactive | MOR-DOR barr ag inactive
O=[N+]([O-])c1cc(C(F)(F)F)ccc1NCCc1c[nH]c2ccc(O)cc12	MC4R barr agon 15 | MC4R barr ag inactive | MOR-DOR barr ag inactive
O=C(NCC1CCCCC1)c1csc([C@@H]2O[C@H](CO)[C@H](O)[C@H](O)[C@H]2O)n1	none
Cc1cc(Cl)ccc1OCC(=O)NNC(=O)C1CCCO1 (centres undefined)	none
Cc1ccc(C(=O)N2CCN(Cc3ccc4c(c3)OCO4)CC2)cc1C	none
CCCN1C(=O)S/C(=C/c2ccc(N3CCOCC3)o2)C1=O	Myeloid diff 2 inconclusive
O=C(Nc1ccc2c(c1)OCCO2)N1CCN(Cc2ccccc2)CC1	none
O=C(/C=C/c1cc([N+](=O)[O-])ccc1OC(F)F)Nc1cccc(OC(F)F)c1	MC4R barr agon 20, Myeloid diff 2 inconclusive | MC4R barr ag inactive | MOR-DOR barr ag inactive
O=C(COc1cc(Cl)ccc1Cl)Nc1ccc2[nH]c(=O)[nH]c2c1	MC4R barr agon 12 | MC4R barr ag inactive | MOR-DOR barr ag inactive
CCNC(=S)Nc1ccc(OCC)cc1	none
OC(CNCCc1ccc(Cl)cc1)COc1ccc2ccccc2c1 (centres undefined)	MC4R barr agon 20 | MC4R barr ag 15 | MOR-DOR barr ag inactive
Cc1ccc(C(=Cc2ccc([N+](=O)[O-])cc2)C(=O)O)cc1	none
Cc1ccc(CNC(=O)CCc2ccc(S(=O)(=O)NCC(C)C)cc2)cc1	none
Cc1cccc(N2CCN(C(=O)C3CCN(S(=O)(=O)c4cccc5nsnc45)CC3)CC2C)c1 (centres undefined)	none
COc1ccc(OC)c(NC(=O)c2cc(-c3cc(C)cc(C)c3O)n[nH]2)c1	MC4R barr agon 19.6 | MC4R barr ag inactive | MOR-DOR barr ag inactive
Cn1cccc1/C=N\NC(=O)Cc1ccc(Br)c2ccccc12	MC4R barr agon 17 | MC4R barr ag inactive | MOR-DOR barr ag inactive
O=C(CN(Cc1ccccc1)S(=O)(=O)c1cccc(C(F)(F)F)c1)NC1CCCCC1	MC4R barr agon 12 | MC4R barr ag inactive | MOR-DOR barr ag inactive
CCn1c(SCC(=O)Nc2ccc(C(C)=O)cc2)nc2nc3c(cc2c1=O)CCCC3	MC4R barr agon 19 | MC4R barr ag 18 | MOR-DOR barr ag inactive
